ChEMBL document CHEMBL2046280, “Discovery of the novel potent and selective FLT3 inhibitor 1-{5-[7-(3- morpholinopropoxy)quinazolin-4-ylthio]-[1,3,4]thiadiazol-2-yl}-3-p-tolylurea and its anti-acute myeloid leukemia (AML) activities in vitro and in vivo” (J Med Chem, 2012)
Calls of active or inactive are those of the source. The calls are words filed in the database; no cut-off is given here.

What was measured:
[1] = tested on: MDA-MB-231; experiment: Cytotoxicity against human MDA-MB-231 cells after 72 hrs by MTT assay; conditions: MDA-MB-231, 72 h
[2] = molecular target: Tyrosine-protein kinase SYK (Homo sapiens, UniProt P43405); experiment: Inhibition of human Syk
[3] = tested on: Mus musculus; experiment: Toxicity in NOD-SCID mouse bearing human MV4-11 cells assessed as change in body weight at 20 to 100 mg/kg, ip administered qd for 21 days; format: organism-based; design: dose 20-100 mg/kg, route intraperitoneal; conditions: in vivo, 504 h
Summary of the method: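 Female NOD-SCID mice (6−7 weeks old) received s.c. hind-flank injections of MV4-11 cells (100 μL of a 1 × 10⁸/mL suspension in serum-free medium). At 300−500 mm³, the mice were randomized into 4 groups of 6. They were dosed ip once daily for 21 days with 20, 40 or 100 mg/kg/d or vehicle (25% PEG400 plus 5% DMSO, 5 mL/kg). Body weight and signs of toxicity were followed throughout.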

[4] = tested on: Ramos; experiment: Cytotoxicity against human Ramos cells after 72 hrs by MTT assay
[5] = molecular target: Mast/stem cell growth factor receptor Kit (Homo sapiens, UniProt P10721); experiment: Inhibition of human c-kit
[6] = Cytotoxicity against human SK cells after 72 hrs by MTT assay
[7] = tested on: HCT-116; experiment: Cytotoxicity against FLT3-independent human HCT116 cells after 72 hrs by MTT assay; format: functional, cell-based; conditions: HCT-116, 72 h
Summary of the method: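 Adherent lines at 2−5 × 10³ cells/well were allowed to settle 24 h, then the medium was replaced with serial inhibitor dilutions for 72 h. MTT was added for 2−4 h, followed by dissolution in 100% DMSO. OD read at 570 nm. Viability relative to 0.1% DMSO controls; triplicate. Grown in RPMI 1640 or DMEM with 10% FBS, 5% CO₂, 37 °C.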

[8] = tested on: MV4-11; experiment: Antitumor activity against human MV4-11 cells xenografted in NOD-SCID mouse assessed as tumor mitotic index at 20 mg/kg, ip administered qd for 21 days measured after 2 to 3 days of last dose by Ki67 staining-based immunohistochemical analysis; format: functional, organism-based; design: dose 20 mg/kg
Summary of the method: (§1)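 NOD-SCID mice bearing MV4-11 tumours received 20 mg/kg/d ip and were sacrificed at set times after dosing. Tumours were formalin-fixed and paraffin-embedded, and 4−8 μm sections were cut. Proliferation by Ki67 immunostaining, apoptosis by TUNEL staining, tissue by hematoxylin staining; light-microscope imaging.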

[9] = tested on: U-937; experiment: Cytotoxicity against human U937 cells after 72 hrs by MTT assay; conditions: U-937, 72 h
[10] = tested on: HeLa; experiment: Cytotoxicity against human HeLa cells after 72 hrs by MTT assay
[11] = tested on: MV4-11; experiment: Antitumor activity against human MV4-11 cells xenografted in NOD-SCID mouse assessed as increase in apoptotic cells at 20 mg/kg, ip administered qd for 21 days measured after 2 to 3 days of last dose by TUNEL analysis; format: functional, organism-based; design: dose 20 mg/kg; conditions: TDE = time-dependent effect; summary of the method: as §1
[12] = molecular target: RAF proto-oncogene serine/threonine-protein kinase (Homo sapiens, UniProt P04049); experiment: Inhibition of human c-Raf
RAF proto-oncogene serine/threonine-protein kinase, sequence (P04049 whole entry): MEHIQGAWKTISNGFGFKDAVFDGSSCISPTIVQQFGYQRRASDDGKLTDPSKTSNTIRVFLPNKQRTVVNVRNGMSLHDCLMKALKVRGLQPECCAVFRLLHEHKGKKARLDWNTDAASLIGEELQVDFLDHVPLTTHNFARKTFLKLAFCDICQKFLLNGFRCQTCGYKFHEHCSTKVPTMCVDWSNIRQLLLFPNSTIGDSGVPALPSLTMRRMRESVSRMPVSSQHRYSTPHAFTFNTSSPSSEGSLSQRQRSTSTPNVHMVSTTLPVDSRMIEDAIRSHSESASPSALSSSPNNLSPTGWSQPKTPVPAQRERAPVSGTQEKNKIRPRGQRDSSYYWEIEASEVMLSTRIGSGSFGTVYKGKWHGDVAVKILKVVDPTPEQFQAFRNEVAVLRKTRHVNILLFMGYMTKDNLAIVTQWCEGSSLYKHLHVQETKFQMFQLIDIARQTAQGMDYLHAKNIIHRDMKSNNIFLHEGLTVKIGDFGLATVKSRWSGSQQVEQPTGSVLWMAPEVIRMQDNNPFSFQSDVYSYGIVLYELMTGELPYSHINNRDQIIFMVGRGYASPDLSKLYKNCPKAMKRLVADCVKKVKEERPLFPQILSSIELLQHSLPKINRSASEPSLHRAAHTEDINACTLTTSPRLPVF

[13] = tested on: NCI-H292; experiment: Cytotoxicity against human NCI-H292 cells after 72 hrs by MTT assay; conditions: NCI-H292, 72 h
[14] = tested on: SH-SY5Y; experiment: Cytotoxicity against human SH-SY5Y cells after 72 hrs by MTT assay
[15] = molecular target: Platelet-derived growth factor receptor alpha (Homo sapiens, UniProt P16234); experiment: Inhibition of human PDGFRalpha
[16] = tested on: BT-474; experiment: Cytotoxicity against human BT474 cells after 72 hrs by MTT assay; conditions: BT-474, 72 h
[17] = tested on: SK-OV-3; experiment: Cytotoxicity against human SKOV3 cells after 72 hrs by MTT assay; conditions: SK-OV-3, 72 h
[18] = tested on: DU-145; experiment: Cytotoxicity against human DU145 cells after 72 hrs by MTT assay; conditions: DU-145, 72 h
[19] = molecular target: Serine/threonine-protein kinase PLK1 (Homo sapiens, UniProt P53350); experiment: Inhibition of human PLK1
[20] = tested on: NCI-H2228; experiment: Cytotoxicity against human NCI-H2228 cells after 72 hrs by MTT assay; conditions: NCI-H2228, 72 h
[21] = tested on: MV4-11; experiment: Antitumor activity against human MV4-11 cells xenografted in NOD-SCID mouse assessed as tumor growth inhibition at 20 mg/kg, ip once daily for 21 days measured every 3 days; format: functional; conditions: MV4-11, ip, route intraperitoneal, read-out: GI
Summary of the method: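 Female NOD-SCID mice, 6−7 weeks old, received 100 μL of MV4-11 cells (1 × 10⁸/mL in serum-free medium) s.c. in the hind flank. At 300−500 mm³ tumours, mice were randomized (6 per group). Drug was dissolved in 25% (v/v) PEG400 plus 5% DMSO and given ip once daily at 5 mL/kg. Calipers every 3 days; volume = a × b²/2.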

[22] = molecular target: Hepatocyte growth factor receptor (Homo sapiens, UniProt P08581); experiment: Inhibition of human Met
Hepatocyte growth factor receptor, sequence (P08581 whole entry): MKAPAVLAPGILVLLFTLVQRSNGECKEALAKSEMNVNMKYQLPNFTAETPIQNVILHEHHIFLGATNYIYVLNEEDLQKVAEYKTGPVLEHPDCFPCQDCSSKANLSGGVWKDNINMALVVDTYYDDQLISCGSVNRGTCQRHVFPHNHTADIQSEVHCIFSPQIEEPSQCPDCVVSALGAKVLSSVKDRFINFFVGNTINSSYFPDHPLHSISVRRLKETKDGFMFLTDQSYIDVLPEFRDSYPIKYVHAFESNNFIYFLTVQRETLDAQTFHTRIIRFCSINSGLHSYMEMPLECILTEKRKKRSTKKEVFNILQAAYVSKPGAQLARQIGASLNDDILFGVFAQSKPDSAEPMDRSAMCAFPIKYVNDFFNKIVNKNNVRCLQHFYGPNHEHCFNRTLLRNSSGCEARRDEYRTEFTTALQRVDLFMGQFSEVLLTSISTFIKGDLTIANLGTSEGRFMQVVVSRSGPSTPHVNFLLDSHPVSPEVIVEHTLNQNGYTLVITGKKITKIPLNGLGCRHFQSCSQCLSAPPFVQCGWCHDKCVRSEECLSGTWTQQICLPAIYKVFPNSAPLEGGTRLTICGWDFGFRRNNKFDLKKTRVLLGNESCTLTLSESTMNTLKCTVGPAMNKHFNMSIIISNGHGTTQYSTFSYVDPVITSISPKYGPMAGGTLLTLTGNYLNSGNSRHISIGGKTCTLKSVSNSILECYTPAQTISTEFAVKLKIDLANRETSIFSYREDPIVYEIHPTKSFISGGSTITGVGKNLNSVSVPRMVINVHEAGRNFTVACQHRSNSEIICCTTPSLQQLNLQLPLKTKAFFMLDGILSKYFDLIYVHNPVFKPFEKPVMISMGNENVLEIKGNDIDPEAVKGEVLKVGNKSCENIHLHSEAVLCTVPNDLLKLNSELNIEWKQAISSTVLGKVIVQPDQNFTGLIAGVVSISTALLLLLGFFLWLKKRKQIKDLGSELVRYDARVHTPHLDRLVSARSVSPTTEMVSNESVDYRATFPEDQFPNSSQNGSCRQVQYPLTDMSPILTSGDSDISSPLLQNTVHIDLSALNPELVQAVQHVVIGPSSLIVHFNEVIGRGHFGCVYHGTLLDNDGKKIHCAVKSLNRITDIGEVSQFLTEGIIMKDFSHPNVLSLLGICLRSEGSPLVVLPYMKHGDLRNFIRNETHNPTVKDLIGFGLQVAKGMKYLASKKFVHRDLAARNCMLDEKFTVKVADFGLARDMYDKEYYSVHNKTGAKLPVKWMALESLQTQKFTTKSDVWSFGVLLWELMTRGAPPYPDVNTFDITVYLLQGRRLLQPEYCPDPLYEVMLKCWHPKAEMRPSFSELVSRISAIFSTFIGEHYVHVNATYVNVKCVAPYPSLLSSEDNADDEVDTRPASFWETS

[23] = tested on: A549; experiment: Cytotoxicity against human A549 cells after 72 hrs by MTT assay; conditions: A549, 72 h
[24] = tested on: SW480; experiment: Cytotoxicity against human SW480 cells after 72 hrs by MTT assay; conditions: SW480, 72 h
[25] = molecular target: Aurora kinase A (Homo sapiens, UniProt O14965); experiment: Inhibition of human Aurora A
Aurora kinase A, sequence (O14965 whole entry): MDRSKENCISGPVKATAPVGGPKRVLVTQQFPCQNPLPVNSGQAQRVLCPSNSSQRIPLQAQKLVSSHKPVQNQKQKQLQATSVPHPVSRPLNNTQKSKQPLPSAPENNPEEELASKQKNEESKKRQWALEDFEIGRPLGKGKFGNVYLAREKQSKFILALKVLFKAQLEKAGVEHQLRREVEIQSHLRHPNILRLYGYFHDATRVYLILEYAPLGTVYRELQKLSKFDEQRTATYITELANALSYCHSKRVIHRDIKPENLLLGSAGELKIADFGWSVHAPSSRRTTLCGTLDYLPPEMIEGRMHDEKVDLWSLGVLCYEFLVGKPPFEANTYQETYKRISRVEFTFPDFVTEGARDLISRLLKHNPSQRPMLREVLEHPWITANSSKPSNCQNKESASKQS

[26] = molecular target: Platelet-derived growth factor receptor beta (Homo sapiens, UniProt P09619); experiment: Inhibition of human PDGFRbeta
[27] = tested on: MCF7; experiment: Cytotoxicity against human MCF7 cells after 72 hrs by MTT assay; conditions: MCF7, 72 h
[28] = tested on: LoVo; experiment: Cytotoxicity against human LoVo cells after 72 hrs by MTT assay
[29] = molecular target: Vascular endothelial growth factor receptor 1 (Homo sapiens, UniProt P17948); experiment: Inhibition of human FLT1
Vascular endothelial growth factor receptor 1, sequence (P17948 whole entry): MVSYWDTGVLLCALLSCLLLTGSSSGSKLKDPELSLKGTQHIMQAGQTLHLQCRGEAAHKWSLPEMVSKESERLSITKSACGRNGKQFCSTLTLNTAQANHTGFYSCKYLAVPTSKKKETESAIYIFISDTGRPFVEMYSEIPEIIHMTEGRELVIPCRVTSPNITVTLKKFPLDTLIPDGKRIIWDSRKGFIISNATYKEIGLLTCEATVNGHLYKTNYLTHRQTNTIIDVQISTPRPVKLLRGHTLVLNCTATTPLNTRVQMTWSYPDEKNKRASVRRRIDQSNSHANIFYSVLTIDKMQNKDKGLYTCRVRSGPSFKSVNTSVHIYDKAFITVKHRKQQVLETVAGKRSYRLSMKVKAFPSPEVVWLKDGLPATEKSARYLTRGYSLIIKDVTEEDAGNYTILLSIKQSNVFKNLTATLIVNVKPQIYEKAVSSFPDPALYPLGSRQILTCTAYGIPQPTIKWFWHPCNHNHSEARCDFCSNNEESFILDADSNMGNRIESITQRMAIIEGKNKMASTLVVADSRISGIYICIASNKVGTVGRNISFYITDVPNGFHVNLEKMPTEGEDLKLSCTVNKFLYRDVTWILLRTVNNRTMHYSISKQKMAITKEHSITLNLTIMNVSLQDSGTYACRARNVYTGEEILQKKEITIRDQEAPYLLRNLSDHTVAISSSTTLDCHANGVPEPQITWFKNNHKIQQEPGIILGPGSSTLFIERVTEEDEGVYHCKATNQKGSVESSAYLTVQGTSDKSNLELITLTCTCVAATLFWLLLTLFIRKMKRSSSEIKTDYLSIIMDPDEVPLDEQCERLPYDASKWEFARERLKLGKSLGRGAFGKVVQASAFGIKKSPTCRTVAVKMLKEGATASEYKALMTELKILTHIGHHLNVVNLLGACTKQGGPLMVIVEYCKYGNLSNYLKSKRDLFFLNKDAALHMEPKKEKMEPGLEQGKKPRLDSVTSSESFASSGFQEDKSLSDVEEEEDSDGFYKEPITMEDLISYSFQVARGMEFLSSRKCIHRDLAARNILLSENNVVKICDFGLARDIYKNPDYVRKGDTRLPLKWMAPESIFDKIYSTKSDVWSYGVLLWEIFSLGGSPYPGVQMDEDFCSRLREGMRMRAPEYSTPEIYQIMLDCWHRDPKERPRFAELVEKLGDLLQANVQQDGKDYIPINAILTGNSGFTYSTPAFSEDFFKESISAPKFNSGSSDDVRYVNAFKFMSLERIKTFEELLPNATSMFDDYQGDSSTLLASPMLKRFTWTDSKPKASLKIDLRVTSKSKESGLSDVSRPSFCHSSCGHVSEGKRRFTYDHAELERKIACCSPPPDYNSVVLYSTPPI

[30] = tested on: KARPAS-299; experiment: Cytotoxicity against human KARPAS299 cells after 72 hrs by MTT assay; conditions: KARPAS-299, 72 h
[31] = Cmax in Sprague-Dawley rat at 40 mg/kg, ip; format: ADME, organism-based; design: dose 40 mg/kg, route intraperitoneal; conditions: in vivo
Summary of the method: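 Male Sprague−Dawley rats (200−250 g), n = 3, fasted overnight, with a femoral-vein catheter for blood sampling. Single 40 mg/kg ip dose; plasma drug levels measured by LC-MS/MS.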

[32] = Cytotoxicity against human HCC827 cells after 72 hrs by MTT assay; conditions: HCC827, 72 h
[33] = molecular target: Macrophage colony-stimulating factor 1 receptor (Homo sapiens, UniProt P07333); experiment: Inhibition of human FMS
Macrophage colony-stimulating factor 1 receptor, sequence (P07333 whole entry): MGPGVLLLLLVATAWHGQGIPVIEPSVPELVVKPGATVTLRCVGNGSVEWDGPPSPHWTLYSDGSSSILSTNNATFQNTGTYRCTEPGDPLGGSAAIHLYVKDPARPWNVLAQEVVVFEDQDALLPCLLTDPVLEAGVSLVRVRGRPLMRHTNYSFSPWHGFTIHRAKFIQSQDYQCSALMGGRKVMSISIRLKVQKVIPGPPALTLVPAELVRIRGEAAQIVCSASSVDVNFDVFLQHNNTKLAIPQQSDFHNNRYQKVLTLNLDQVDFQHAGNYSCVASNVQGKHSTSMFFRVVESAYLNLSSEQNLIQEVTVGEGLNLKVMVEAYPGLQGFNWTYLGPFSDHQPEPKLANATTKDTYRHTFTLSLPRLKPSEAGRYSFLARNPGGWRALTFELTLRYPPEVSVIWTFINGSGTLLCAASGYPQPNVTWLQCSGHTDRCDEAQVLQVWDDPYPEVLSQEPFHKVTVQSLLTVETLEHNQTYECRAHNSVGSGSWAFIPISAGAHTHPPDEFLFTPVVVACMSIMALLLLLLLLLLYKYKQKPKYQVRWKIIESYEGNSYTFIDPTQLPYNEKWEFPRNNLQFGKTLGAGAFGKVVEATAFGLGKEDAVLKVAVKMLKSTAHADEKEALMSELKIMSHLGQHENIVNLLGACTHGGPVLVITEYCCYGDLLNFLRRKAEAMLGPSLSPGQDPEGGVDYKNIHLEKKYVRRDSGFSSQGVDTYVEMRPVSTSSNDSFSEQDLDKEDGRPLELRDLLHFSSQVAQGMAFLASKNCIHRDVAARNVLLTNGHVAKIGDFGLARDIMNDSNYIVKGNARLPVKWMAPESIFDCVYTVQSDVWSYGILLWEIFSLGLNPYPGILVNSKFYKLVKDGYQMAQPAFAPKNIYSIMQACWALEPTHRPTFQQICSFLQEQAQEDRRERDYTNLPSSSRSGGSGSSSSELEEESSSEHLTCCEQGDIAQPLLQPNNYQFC

[34] = tested on: MV4-11; experiment: Downregulation of STAT5 protein expression in human MV4-11 cells at 10 to 300 nM after 5 hrs by Western blot analysis; format: functional, cell-based

Compound: Cc1ccc(NC(=O)Nc2nnc(Sc3ncnc4cc(OCCCN5CCOCC5)ccc34)s2)cc1
- IC50 [1]: > 20 µM
- IC50 [2]: > 10 µM
- Activity [3]: Non-toxic
- IC50 [4]: 6.25 µM
- IC50 [5]: 6.8 µM
- IC50 [6]: > 20 µM
- IC50 [7]: > 10 µM
- Activity [8]: Active
- IC50 [9]: > 10 µM
- IC50 [10]: > 20 µM
- Activity [11]: tde
- IC50 [12]: > 10 µM
- IC50 [13]: 6.94 µM
- IC50 [14]: > 20 µM
- IC50 [15]: > 10 µM
- IC50 [16]: > 20 µM
- IC50 [17]: > 20 µM
- IC50 [18]: 18.6 µM
- IC50 [19]: > 10 µM
- IC50 [20]: > 20 µM
- inhibition in vivo at 20 mg/kg [21]: 66%
- IC50 [22]: > 10 µM
- IC50 [23]: > 20 µM
- IC50 [24]: 11.2 µM
- IC50 [25]: 1.5 µM
- IC50 [26]: > 10 µM
- IC50 [27]: > 20 µM
- IC50 [28]: > 20 µM
- IC50 [29]: > 1 µM
- IC50 [30]: > 20 µM
- Cmax [31]: 5310 ng/mL
- IC50 [32]: 12.5 µM
- IC50 [33]: 2.8 µM
- Activity [34]: inactive
